This is a sample that favours compounds with a hit; in the whole collection about 9.2% have one here.
Autophagy mod: autophagy modulators in MEF cells, primary screen, imaging, high-content, MEF GFP-LC3; MEF GFP-LC3 puncta imaging; test concentration mostly 10 µM; calls only at 10 µM (by protocol); 190,000 tested, 0.98% active; AID 463193, 2010;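 active means percentage of spot-positive cells more than 3 SD above its plate mean, without a fluorescence outlier flag or 80% toxicity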;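 further: spot-positive cell cutoff set from DMSO-treated cells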
Dynein transport: inhibitors of GR-EGFP nuclear translocation, primary screen, dynein cargo transport inhibitor project, imaging, high-content, 3617.4 mouse cells. test concentration mostly 20 µM; stimulated with dexamethasone, 1 µM; active compounds read low. z-score, hits read low. 220,000 tested, 0.47% active. AID 1381, 2008;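 active means plate z-score of nuclear minus cytoplasmic receptor signal below a set negative limit, without overly bright fluorescence or cell loss, cut at about -3.5 in these data, passing the limit was not always enough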;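 further: z-score of nuclear minus cytoplasmic ring GR-EGFP intensity difference per well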
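Buffer or medium: tet-free medium with charcoal-stripped serum / Also added: dexamethasone agonist, 1.0 µM final, for 30 min / Timing: induction 48 h, compound 1 h, agonist 30 min / Measured by: high-content fluorescence imaging after fixation / Read-out: nuclear-to-cytoplasmic GR-EGFP distribution per well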
PTEN del growth: growth suppression of PTEN-null HCT116, primary screen, cell-based, CellTiter-Glo; HCT116 PTEN-null viability, 60 h; active compounds read low; viability, % at 10 µM; 140,000 tested, 1.2% active; AID 827, 2007;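 active means viability at or below a set limit, 4 SD under the median of all tested compounds, cut at about 3.7% in these data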;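 further: PTEN knockout HCT116 line with beta catenin targeted HCT116 as companion control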
L major viab: Leishmania major promastigote growth inhibition, primary screen | 200,000 tested, 9% active | inhibition, % at 10 µM | Leishmania major promastigotes, resazurin fluorescence viability; in the data active means inhibition above about 50%;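 further: promastigotes grown with compound for 44 hours at 28 °C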
HCT116 bCat-KO: primary screen for growth suppressors in beta-catenin knockout HCT116 cells (colon tumor, human) | viability, % at 10 µM | HCT116 beta-catenin knockout viability, CellTiter-Glo, 60 h; active compounds read low | 140,000 tested, 1.5% active;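 active means viability at or under a set limit, the compound median less 4 SD, cut at about 6% in these data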;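 further: 0% = Hyamine 1622 control at 20 µM and 100% = untreated cell control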
Active calls of the source: *; i = inactive; / = no result shown; + = active, no number.

SMILES	Autophagy mod	Dynein transport	PTEN del growth	L major viab	HCT116 bCat-KO
c1csc(C2CCCN2c2nc3nonc3nc2NC2CC2)n1 (stereo not drawn)	i	-0.671	/	-2.1	/
COc1cc(C(=O)OCC(=O)c2cc(C)n(C)c2C)cc(OC)c1OC	i	-0.443	35.2	18.6	29.3
C/C(=N\NC(=O)NC1CCCCC1)c1ccco1	i	0.38	/	22.8	/
Fc1cccc(CN2CCN(Cc3nc(CCc4ccccc4)no3)CC2)c1	i	0.276	/	79.1*	/
Cc1cccc(C(C(N)=O)c2ncc(C(F)(F)F)cc2Cl)c1 (stereo not drawn)	i	1.04	/	-5.7	/
CCCn1c(=N)c(C(=O)NCc2ccc3c(c2)OCO3)cc2c(=O)n3cccc(C)c3nc21	i	-0.795	16.5	95.6*	13.4
COc1ccc(C(=O)/C=C/c2ccccc2)c(O)c1	i	-3.08	/	75.0*	/
COc1cc(/C=C2\C(C)=C(C#N)c3nc(N)c(C#N)c(C)c32)ccc1OCC(=O)O	/	-0.835	/	/	/
O=C(CSc1cccc[n+]1[O-])CSc1cccc[n+]1[O-]	i	0.0719	/	99.3*	/
COc1cc(Cl)c(C)cc1NC(=O)CSc1cc(Cl)ccc1Cl	i	0.207	66.7	-0.7	75.2
COc1ccc(C)cc1S(=O)(=O)Nc1cc(Cl)ccc1Cl	i	-0.463	88.8	2.6	94.8
Fc1ccc(CNC(=S)Nc2ccc(OC(F)F)cc2)cc1	i	-0.518	85.8	62.8*	92.6
Cc1cccc(NC(=O)c2cc(-c3ccc(C)s3)nc3ccccc23)n1	+	-0.262	37.4	10.7	40.3
CCC1=C/C(=C/c2sc3ccccc3[n+]2CC)CC(C)(C)C1	i	-1.7	/	99.4*	/
N#Cc1nc(-c2cccc(Cl)c2)oc1NCc1cccnc1	i	0.186	76.5	99.7*	87.9
O=C(CSCc1cnn(-c2ccccc2)c1-n1cccc1)N1CCN(Cc2ccccc2)CC1	i	-0.21	83.0	96.9*	94.2
CCCCN(C)Cc1c(O)ccc2c(-c3ccccc3)cc(=O)oc12	i	1.5	96.9	64.9*	93.8
COc1ccccc1N1CCN(Cc2c[nH]c3ccccc23)CC1	/	-0.713	/	/	/
CNC(=O)C1CC(=O)N(CCc2ccc(OC)c(OC)c2)C(=Nc2ccc(F)cc2)S1 (stereo not drawn)	i	-0.554	/	-0.9	/
CCOC(=O)c1ccc(N2C(=O)c3n[nH]c(C)c3C2c2cccnc2)cc1 (stereo not drawn)	i	1.14	103.2	42.0	102.9
COc1cccc(OCCNC(=O)c2cc([N+](=O)[O-])cc([N+](=O)[O-])c2)c1	i	0.563	/	83.4*	/
CCOC(=O)C1(C/C(C)=N/NC(N)=O)CC(C)(C)OC1=O (stereo not drawn)	i	-0.586	96.9	-4.9	103.7
Cc1nn(Cc2ccc(Cl)cc2)c(C)c1NC(=O)CSc1nc2c(c(C(F)(F)F)n1)CCc1ccccc1-2	i	2.16	3.5*	10.8	14.9
O=C(CC1SC(=Nc2ccc(OC(F)F)cc2)N(CCN2CCOCC2)C1=O)Nc1ccc(F)cc1F (stereo not drawn)	i	-0.319	/	62.0*	/
Cc1cc(C2CC(=O)Nc3ccccc3S2)c(C)s1 (stereo not drawn)	/	0.305	/	/	/
SMILES	Autophagy mod	Dynein transport	PTEN del growth	L major viab	HCT116 bCat-KO
Cc1[nH]c2ccccc2c1-c1nc(-c2ccc(Cl)cc2)nnc1-c1ccccc1	i	1.12	/	-3.6	/
Cc1cc(OCCCn2ccnc2)ccc1C(C)C	i	-1.06	94.7	99.3*	82.7
CN=C1S/C(=C\c2cc(C)n(-c3ccccc3F)c2C)C(=O)N1C	i	0.709	26.5	62.2*	28.9
CCOc1ccc(-c2nn(-c3ccccc3)cc2/C=C2\SC(N)=NC2=O)cc1C	i	-0.418	0.7*	7.5	1.1*
COc1cccc(-n2cc(CNCc3cn(C)nc3-c3ccccc3F)cn2)c1	i	-0.83	/	1.0	/
CC1CN(C2CCN(C(=O)c3ccccc3Cl)CC2)CC(C)O1 (stereo not drawn)	i	-0.979	89.7	88.4*	94.4
Cc1c(C(=O)O/N=C(\N)c2ccccn2)cccc1[N+](=O)[O-]	/	1.71	/	/	/
CCOc1ccc(C(=O)c2ccncc2)cc1	i	-0.334	102.0	-6.2	96.9
O=C1C=C(c2cccs2)C[C@H](c2ccccc2)[C@H]1n1nnc([N+](=O)[O-])n1	i	-0.598	4.4	29.9	4.9*
CC(Sc1nnc(-c2ccc(Cl)cc2Cl)n1Cc1ccccc1)C(=O)Nc1nccs1 (stereo not drawn)	i	0.36	31.8	64.6*	38.8
O=C(Nc1nc2ccc(Cl)cc2s1)C1CCCO1 (stereo not drawn)	i	-0.563	91.8	10.5	87.0
CCC(C(=O)O)P(=O)(c1ccc(Cl)cc1)c1ccc(Cl)cc1 (stereo not drawn)	i	0.246	/	-6.8	/
CC(C)CC(=O)NNC(=O)C(C)C	i	-0.415	99.8	-5.7	101.6
CCCNS(=O)(=O)c1ccc(CCC(=O)N2CCN(c3ccc(F)cc3)CC2)cc1	i	0.805	73.0	56.8*	78.0
COc1cccc(NC(=O)c2cc(-c3ccncc3)nc3c(C)cc(C)cc23)c1	i	0.714	/	55.1*	/
Nc1cc(Cl)ccc1N1CCCCCC1	i	-0.277	/	-1.4	/
CCCCN1C=CC(=C2C(=O)c3ccccc3C2=O)C=C1	i	0.336	/	53.0*	/
Cc1cccc(NC(=S)c2nc3ccccc3s2)c1	i	-0.596	86.9	-1.6	91.2
O=C(c1ccc(S(=O)(=O)N2CCCCC2)cc1)N1CCN(Cc2ccc3c(c2)OCO3)CC1	i	0.756	80.0	98.4*	77.2
CCO[C@H]1OC(C(=O)NC2CC2)=C[C@@H](c2ccccc2)[C@@H]1CCCO	/	-0.27	/	/	/
COc1ccc(OCC(O)CNC(=O)c2sccc2Cl)cc1 (stereo not drawn)	/	-0.931	/	/	/
COc1ccccc1/C=C/C(=O)NC(=S)Nc1ccc(S(=O)(=O)N(C)c2ccccc2)cc1	i	-0.233	92.5	62.2*	103.2
CCC(CC)C1C(C#N)=C(N)Oc2n[nH]c(-c3ccccc3)c21 (stereo not drawn)	i	-0.835	85.9	31.8	82.4
CCCc1cc(=O)[nH]c(SCC(=O)Nc2sc3c(c2C#N)CCC(C)C3)n1 (stereo not drawn)	i	0.0469	/	-2.4	/
COc1ccc(CCNC(=O)C(C)SCc2ccccc2)cc1 (stereo not drawn)	i	0.227	/	-5.3	/
CC(C)C(=O)NS(=O)(=O)c1ccc(N)cc1	i	-0.864	103.4	-5.0	99.6
CCCC(=Nc1ccccc1OC)C1=C(O)CC(c2ccccc2)CC1=O (stereo not drawn)	i	0.801	85.0	99.3*	97.7
COc1cc(C2N(c3ccccc3)CCN2c2ccccc2)cc(OC)c1OC	/	-0.27	89.0	2.5	97.8
S=C(NCCc1ccccc1)NCc1cccs1	i	1.83	85.4	78.6*	89.0

From PubChem
